Experiments:
[1] = Selectivity index, ratio of CC50 for human MCF7 cells to IC50 for chloroquine-resistant Plasmodium falciparum FcB1; format: functional
Procedure, shortened: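 XTT 0.5 mg/mL added for 180 min, formazan read at 450 nm, value taken from dose–response curves, two experiments in triplicate. This CC50 is divided by the FcB1 IC50 to give the index.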

[2] = Cytotoxicity against human MCF7 cells after 48 hrs by MTT assay; format: cell-based
Plasmodium falciparum [3] = assay: Antimalarial activity against chloroquine-resistant Plasmodium falciparum FcB1 assessed as [3H]hypoxanthine incorporation after 48 hrs by beta-counter; format: functional, organism-based; conditions: FcB1/Columbia
Procedure, shortened: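 Primary assay (Toulouse) on FcB1 cultured in RPMI with 25 mM HEPES and 10% human serum, O RBCs. Serial dilutions in triplicate, 2% parasitaemia, 2% haematocrit, 48 h at 37 °C, 5% CO2. [3H]-hypoxanthine added at 24 h, freeze-thaw harvest, β-counting. IC50 by linear regression on the linear segment of the semilog inhibition curve. Three independent repeats.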

Plasmodium falciparum [4] = assay: Antimalarial activity against Plasmodium falciparum K1 assessed as [3H]hypoxanthine incorporation by scintillation counting; format: functional, organism-based
Plasmodium falciparum [5] = assay: Antimalarial activity against drug-sensitive Plasmodium falciparum 3D7 assessed as [3H]hypoxanthine incorporation by scintillation counting; format: functional, organism-based
Plasmodium falciparum [6] = assay: Resistance index, ratio of IC50 for chloroquine-resistant Plasmodium falciparum FcB1 to IC50 for drug-sensitive Plasmodium falciparum 3D7; format: functional
Plasmodium falciparum [7] = assay: Resistance index, ratio of IC50 for chloroquine-resistant Plasmodium falciparum K1 to IC50 for drug-sensitive Plasmodium falciparum 3D7; format: functional
[8] = Cytotoxicity against human KB cells after 72 hrs by alamar blue assay; format: cell-based
Procedure, shortened: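 KB cells were seeded at 4×10^4 cells/mL in RPMI 1640 with 10% heat-inactivated FCS and left 24 h at 37 °C, 5% CO2. A dilution series was added in triplicate for 72 h, then AlamarBlue for 2–4 h. Fluorescence was read at ex 530/em 585 nm, with podophyllotoxin as positive control and values from curve fitting.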

[9] = Selectivity index, ratio of CC50 for human KB cells to IC50 for drug-sensitive Plasmodium falciparum 3D7; format: functional
Procedure, shortened: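 The 3D7 value came from [3H]hypoxanthine incorporation: synchronized culture at 0.5% parasitaemia, 2.5% hematocrit, Albumax-supplemented medium, 2-fold dilutions from 100 to 0.05 μM in triplicate, label added at 24 h and harvested at 48 h.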

Compound	Ratio CC50/IC50 [1]	CC50 at 48 h [2]	IC50 (Plasmodium falciparum [3])	IC50 (Plasmodium falciparum [4])	IC50 (Plasmodium falciparum [5])	Ratio IC50 (Plasmodium falciparum [6])	Ratio IC50 (Plasmodium falciparum [7])	CC50 at 72 h [8]	Ratio CC50/IC50 [9]
COc1ccc2c(c1)[N+]([O-])=C(c1ccc(Cl)cc1)C2=O	69	10.4 µM	0.15 µM						
COC(=O)c1ccc2c(c1)[N+]([O-])=C(c1ccc(OC)cc1)C2=O	194.9	40.2 µM	0.206 µM						
CCCC1=[N+]([O-])c2ccccc2C1=O	2	26.4 µM	12.2 µM						
CC(C)CC1=[N+]([O-])c2ccccc2C1=O	<9	43.1 µM	> 4.5 µM						
COc1ccc(C2=[N+]([O-])c3cc(C)ccc3C2=O)cc1	75	14.9 µM	0.198 µM						
COc1ccc2c(c1)C(=O)C(c1ccc(-c3ccc(Cl)cc3)cc1)=[N+]2[O-]	19	12.1 µM	0.63 µM						
O=C1C(c2ccc(Oc3ccccc3)cc2)=[N+]([O-])c2cc3c(cc21)OCO3	74	12.2 µM	0.165 µM	0.138 µM	0.285 µM	0.6	0.5		
COc1ccc(C2=[N+]([O-])c3cc(OC(F)(F)F)ccc3C2=O)cc1	88.1	11.7 µM	0.133 µM	0.112 µM	0.021 µM	6.3	5.3	16 µM	
O=C1C(c2ccsc2)=[N+]([O-])c2cc(Cl)ccc21	38	4.9 µM	0.13 µM						
COc1ccc2c(c1)C(=O)C(c1ccc(Cl)c(Cl)c1)=[N+]2[O-]	81	8.1 µM	0.1 µM						
O=C1C(c2ccc(Cl)cc2)=[N+]([O-])c2ccccc21	66	17.8 µM	0.272 µM						
COc1ccc2c(c1)C(=O)C(c1ccc(Cl)c(C)c1)=[N+]2[O-]	3425	10.3 µM	0.003 µM						
O=C1C(c2ccc(Cl)cc2)=[N+]([O-])c2cc(C(F)(F)F)ccc21	16.5	3.1 µM	0.186 µM						
Cc1ccc(C2=[N+]([O-])c3ccccc3C2=O)cc1	8.5	15 µM	1.77 µM						
O=C1C(c2ccccc2)=[N+]([O-])c2cc3c(cc21)OCO3			12.7 µM						
COc1ccc2c(c1)C(=O)C(c1ccsc1)=[N+]2[O-]	45.5	12.3 µM	0.27 µM						
COc1ccc(C2=[N+]([O-])c3cc(OC)ccc3C2=O)cc1	83.3	8.8 µM	0.106 µM						
COc1ccc2c(c1)C(=O)C(c1ccc(Oc3ccccc3)cc1)=[N+]2[O-]	40	7.7 µM	0.193 µM	< 0.0015 µM	0.037 µM	5.2	<0.04	5.6 µM	151
O=C1C(c2ccc(Cl)c(Cl)c2)=[N+]([O-])c2ccccc21	88	13.7 µM	0.155 µM	0.08 µM	0.098 µM	1.6	0.8	570 µM	5816
COc1ccc2c(c1)C(=O)C(c1ccc(C(C)(C)C)cc1)=[N+]2[O-]	53.9	11 µM	0.204 µM						
COc1ccc2c(c1)C(=O)C(c1cccc(Cl)c1)=[N+]2[O-]	248	5.2 µM	0.021 µM	0.096 µM	0.139 µM	0.2	0.7	64 µM	688
COc1ccc2c(c1)C(=O)C(c1ccc(C)cc1)=[N+]2[O-]	>721	> 37.5 µM	0.052 µM	0.02 µM	0.027 µM	1.9	0.7	56 µM	2074
COc1ccc2c(c1)C(=O)C(c1ccc(Cl)c(C(F)(F)F)c1)=[N+]2[O-]	270	13.5 µM	0.05 µM	0.005 µM	0.069 µM	0.7	0.1	< 1.4 µM	<20
COc1cc2c(cc1OC)[N+]([O-])=C(c1ccccc1)C2=O			1.89 µM						
COc1ccc2c(c1)C(=O)C(c1ccc(Cl)cc1Cl)=[N+]2[O-]	>136	> 31 µM	0.227 µM						
COc1ccc2cc(C3=[N+]([O-])c4ccccc4C3=O)ccc2c1		15.3 µM						233 µM	2589

Reference: ChEMBL document CHEMBL1156797, “Synthesis and antiplasmodial activity of new indolone N-oxide derivatives” (J Med Chem, 2010)
